Calls of active or inactive are those of the source. The rule behind the calls is not given here.
What was measured:
MCF7 = experiment: Antiproliferative activity against human MCF7 cells assessed as inhibition of cell growth rate at 10 uM measured after 48 hrs by MTT assay; format: functional
Method in brief: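 MCF-7 cells in DMEM with 10% FBS exposed to a single 10 µM concentration for 48 h. Read-out by MTT (0.5 mg/ml, 4 h, DMSO dissolution, A570). Inhibition rate given versus untreated control as mean ± SD, n = 3.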

MDA-MB-231 [1] = experiment: Induction of cell cycle arrest in human MDA-MB-231 cells assessed as accumulation at G2/M phase at 1 uM measured after 24 hrs by propidium iodide staining based flow cytometric method (reference value: 18.55%); format: functional
MDA-MB-231 [2] = experiment: Induction of apoptosis in human MDA-MB-231 cells assessed as viable cells at 2 uM after 24 hrs by Annexin V/propidium iodide based flow cytometric analysis (reference value: 99%); format: functional; conditions: read-out: Activity
Method in brief: (§1)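 MDA-MB-231 cells (2×10^5/well) attached 24 h, then treated 24 h with 1, 1.5, 2 or 3 µM, DMSO as control. Cells harvested, PBS-washed, resuspended in binding buffer, stained with Annexin V and PI for 30 min at 37°C in the dark, and analysed by flow cytometry for quadrant percentages; three experiments.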

MDA-MB-231 [3] = experiment: Induction of apoptosis in human MDA-MB-231 cells assessed as late apoptotic cells at 1 uM after 24 hrs by Annexin V/propidium iodide based flow cytometric analysis (reference value: 0.038%); format: functional; method in brief: as §1
MDA-MB-231 [4] = experiment: Induction of reactive oxygen species production in human MDA-MB-231 cells at 2 uM preincubated with ROS scavenger, NAC for 2 hrs followed by incubation with compound for 24 hrs by DCFH-DA staining based flow cytometry analysis relative to control; format: functional
Method in brief: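 MDA-MB-231 seeded at 2×10^5 cells/well, grown 24 h, pretreated with NAC (2.5 mM) for 2 h, then given 2 µM compound for 24 h. Cells loaded with DCFH-DA 30 min at 37°C in the dark, washed in PBS, resuspended in serum-free medium and read by flow cytometry; three independent experiments.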

MDA-MB-231 [5] = experiment: Induction of apoptosis in human MDA-MB-231 cells assessed as downregulation of Bcl-2 expression at 1.5 to 6 uM measured after 8 hrs by Western blot analysis; format: functional, cell-based; conditions: dose 1.5-6 µM
Method in brief: (§2)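 MDA-MB-231 cells (8×10^5 per 60 mm dish) attached 24 h, then exposed 8 h to 1.5, 3 or 6 µM, DMSO as control. Lysates quantified by BCA; 30 µg protein run on 4–20% SDS-PAGE, transferred to PVDF, probed for Bcl-2, Bax, Bad, cleaved caspase-9, cleaved caspase-3 and PARP, with ECL detection. Densitometric relative levels; three experiments.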

MDA-MB-231 [6] = experiment: Induction of apoptosis in human MDA-MB-231 cells assessed as viable cells at 1.5 uM after 24 hrs by Annexin V/propidium iodide based flow cytometric analysis (reference value: 99%); format: functional; conditions: read-out: Activity; method in brief: as §1
A549 = experiment: Anticancer activity against human A549 cells assessed as inhibition of cell proliferation measured after 48 hrs by MTT assay; format: functional, cell-based; conditions: A549, 48 h
Method in brief: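 Cells seeded at ~5,000/well, grown 24 h to partial monolayer, then exposed 48 h at 37°C, 5% CO2 to 0.5, 1, 2, 4, 10 and 20 µM (DMSO ≤0.1%). MTT final 0.5 mg/ml for 4 h, formazan dissolved in DMSO, A570. Survival expressed as % of untreated control; IC50 from dose-response curves; three independent experiments.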

[7] = Prodrug release in human MDA-MB-231 cells assessed as increase in intracellular NO level at 25 uM measured after 2.5 hrs by total nitric oxide assay; format: ADME, cell-based; conditions: mda-mb-23, 2.5 h
Method in brief: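 MDA-MB-231 (2×10^5 cells/well) cultured 24 h, then treated 2.5 h with compound at 25 µM or DMSO. Cells harvested, lysed in nitric oxide assay buffer 1 h on ice; lysate NO quantified with a total nitric oxide assay kit. Mean ± SD, n = 3.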

[8] = (§3) Induction of intracellular reactive oxygen species generation in human MDA-MB-231 cells assessed as proportion of FL1-H negative cells at 2 uM measured after 24 hrs by DCFH-DA staining based flow cytometry analysis (reference value: 52.2%); format: functional, MDA-MB-23
MDA-MB-231 [9] = experiment: Induction of apoptosis in human MDA-MB-231 cells assessed as necrotic cells at 2 uM after 24 hrs by Annexin V/propidium iodide based flow cytometric analysis (reference value: 0.019%); format: functional; method in brief: as §1
[10] = as §3, with “uM pretreated with ROS scavenger, NAC for 2 hrs prior to incubation with compound and” for “uM”; format: functional, MDA-MB-23
MDA-MB-231 [11] = experiment: Induction of apoptosis in human MDA-MB-231 cells assessed as up-regulation of Bad expression at 1.5 to 6 uM measured after 8 hrs by Western blot analysis; format: functional, cell-based; conditions: dose 1.5-6 µM; method in brief: as §2
MDA-MB-231 [12] = experiment: Induction of intracellular reactive oxygen species generation in human MDA-MB-231 cells at 2 uM measured after 24 hrs by DCFH-DA staining based flow cytometry analysis relative to control; format: functional
Method in brief: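 MDA-MB-231 cells at 2×10^5 cells/well, grown 24 h, exposed 24 h to compound (1, 1.5, 2 µM) or DMSO control. Cells then took up DCFH-DA for 30 min at 37°C in the dark, were PBS-washed, resuspended in serum-free medium and analysed by flow cytometry. Relative DCF level vs control; mean ± SD, n = 3.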

MDA-MB-231 [13] = experiment: Induction of apoptosis in human MDA-MB-231 cells assessed as early apoptotic cells at 1.5 uM after 24 hrs by Annexin V/propidium iodide based flow cytometric analysis (reference value: 0.94%); format: functional; method in brief: as §1
MDA-MB-231 [14] = experiment: Inhibition of colony formation in human MDA-MB-231 cells at 0.25 uM incubated for 24 hrs followed by culturing in fresh medium for 10 days by crystal violet staining based assay; format: functional, cell-based
Method in brief: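 MDA-MB-231 seeded at 1.5×10^3 cells/well, 24 h attachment, then 24 h exposure to compound (0.25, 0.5, 1 µM) or DMSO; fresh medium for a further 10 days. Fixed in 4% paraformaldehyde 0.5 h at 4°C, crystal violet stained, dye dissolved in DMSO and absorbance read at 590 nm; performed three times.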

[15] = Prodrug release in human MDA-MB-231 cells assessed as increase in intracellular NO level at 1 to 10 uM measured after 2.5 hrs by DAF-FM DA reagent based scanning electron microscopy; format: ADME, cell-based; conditions: mda-mb-231, 2.5 h, in the assay text read “laser scanning confocal microscopy” for “scanning electron microscopy”, dose 1-10 µM
Method in brief: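 After 24 h growth at 5×10^4 cells/well, MDA-MB-231 cells loaded with DAF-FM DA (5 µM) 30 min at 37°C, 5% CO2, PBS-washed, then incubated 2.5 h with compound at 1 or 10 µM (scopoletin at 10 µM). NO fluorescence imaged by laser scanning confocal microscopy.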

[16] = Induction of intracellular reactive oxygen species generation in human MDA-MB-231 cells assessed as proportion of FL1-H positive cells at 1.5 uM measured after 24 hrs by DCFH-DA staining based flow cytometry analysis (reference value: 47.8%); format: functional, MDA-MB-23
MDA-MB-231 [17] = experiment: Induction of apoptosis in human MDA-MB-231 cells assessed as increase in cleaved caspase-9 protein expression incubated for 8 hrs by Western blot analysis; format: functional, cell-based; conditions: dose 1.5-6 µM; method in brief: as §2

COc1cc2cc(N)c(=O)oc2cc1OCCCOc1no[n+]([O-])c1S(=O)(=O)c1ccccc1
inhibition at 10 µM (MCF7): 91.5% | Activity (MDA-MB-231 [1]): 24.58% | viability at 2 µM (MDA-MB-231 [2]): 71.1% | Activity (MDA-MB-231 [3]): 8.17% | fold change (FC) (MDA-MB-231 [4]): 1.09 | Activity (MDA-MB-231 [5]): Active | viability at 1.5 µM (MDA-MB-231 [6]): 75.7% | IC50 (A549): 4.18 µM | Drug metabolism [7]: Metabolite_Detected | Activity [8]: 11.2% | Activity (MDA-MB-231 [9]): 0.2% | Activity [10]: 49% | Activity (MDA-MB-231 [11]): Active | fold change (FC) (MDA-MB-231 [12]): 2.16 | Activity (MDA-MB-231 [13]): 10.8% | inhibition (MDA-MB-231 [14]): Active | Drug metabolism [15]: Metabolite_Detected | Activity [16]: 82.7% | Activity (MDA-MB-231 [17]): Dose-dependent effect

Reference: ChEMBL document CHEMBL4765333, “Novel NO-releasing scopoletin derivatives induce cell death via mitochondrial apoptosis pathway and cell cycle arrest” (Eur J Med Chem, 2020)
